# FGF22 binding = FGF22 (human) thermal shift binding. Q9HCT0. recombinant FGF22 thermal shift, SYPRO orange fluorescence; percent of sucrose octasulfate shift, DMSO zero. activity (Tm shift, normalised), % at 9.99 µM. hit rate 1.5% among 340,000. AID 651658;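 active = mean Tm shift, scaled 0 neutral to 100 positive control, at about 1.3% or above, every replicate too, limit read from the data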
# Target sequence (Q9HCT0 whole entry, looked up): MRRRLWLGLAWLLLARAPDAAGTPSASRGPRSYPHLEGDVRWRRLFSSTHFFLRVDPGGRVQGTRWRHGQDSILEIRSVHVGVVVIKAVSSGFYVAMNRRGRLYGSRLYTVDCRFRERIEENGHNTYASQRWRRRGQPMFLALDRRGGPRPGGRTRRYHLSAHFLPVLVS
# F508del corr = correctors of CFTR F508del function in bronchial epithelial cells. CFBE cells, YFP halide quenching; stimulated with forskolin plus potentiator P3; % fluorescence drop versus neutral controls. activity (quench increase), % at 7.58 µM. hit rate 0.36% among 350,000. AID 720511;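 active = mean added fluorescence quench of at least 8% versus neutral control, with both replicates also reaching 8%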;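 note: cells transiently co-express mutant CFTR-F508del with the halide-sensitive YFP; corrector assay measuring rescue of mutant channel to the surface after 24 h compound exposure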
# dFosB activator = mouse delta FosB homodimer activation; purified delta FosB, TAMRA-CDK5 oligo fluorescence polarization; percent of positive-control signal above neutral wells; activation, % at 25 µM; AID 493131; hit rate 0.99% among 340,000;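 active = mean activation above about 17%, with every replicate also reaching it, limit read from the data, passing the limit was not always enough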
# S100A4 inh HTS = inhibitors of human S100A4 binding to myosin IIA peptide. P26447. S100A4/TAMRA-MyoIIA peptide fluorescence polarization. inhibition, % at 10.7 µM. hit rate 0.14% among 360,000. AID 652163;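 active = mean inhibition of at least 70% across replicates, with every replicate also reaching that level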
# Target sequence (P26447 whole entry, looked up): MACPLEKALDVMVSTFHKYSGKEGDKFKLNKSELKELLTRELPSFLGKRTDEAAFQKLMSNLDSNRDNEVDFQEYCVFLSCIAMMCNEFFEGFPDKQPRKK
#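 Test system – S100A4 monomer (human) · Compound – single-point compound testing · Schedule – 5 min incubation before reading · Probe or stimulus – TAMRA-labelled myosin IIA heavy-chain peptide probe, 5 nM · Benchmarks – neutral control DMSO, positive control TFP · Medium – Calcium-containing HEPES buffer, pH 7.2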
# * marks the source's active call; other numbers are inactive results; nt = no result given; ! = a repeat was not active. Sampled rows, rich in hits. Any-hit rate of the full collection: about 2.2%.
SMILES,FGF22 binding,F508del corr,dFosB activator,S100A4 inh HTS
COC(=O)N(C)C[C@@H]1OCc2ccccc2-c2ccccc2C(=O)N([C@@H](C)CO)C[C@H]1C,0,2,nt,-1
C[C@@H]1CCCCO[C@@H](CN(C)C(=O)Nc2ccc(C(F)(F)F)cc2)[C@H](C)CN([C@H](C)CO)C(=O)c2cc(NC(=O)c3ccncc3)ccc2O1,0,1,nt,6
CCOc1cc(OCC)c(C(C)=O)cc1OCC,0,8.4*,-6,8
CC(NC(=O)c1ccccc1F)c1nnc(SCC(=O)Nc2nnc(C3CC3)s2)n1C (configuration not stated),0,-1,2,93*
COc1ccccc1C(O)c1ncc(-c2cccc3ccccc23)[nH]1 (configuration not stated),43*,-4,nt,-3
COc1ccc(S(=O)(=O)Nc2ccc3c(c2)C(=O)N([C@@H](C)CO)C[C@@H](C)[C@H](CN(C)C(=O)Nc2ccccc2)OCCCC[C@@H](C)O3)cc1,0,-5,nt,103*
CO[C@@H]1CN(C)C(=O)c2cc(NC(=O)Nc3cccc(F)c3)ccc2OC[C@@H](C)N(C(=O)C2CC2)C[C@@H]1C,nt,0,nt,nt
Cc1nc(N)[nH]c(=O)c1CCCNS(=O)(=O)c1ccc([N+](=O)[O-])cc1,0,8.1*,-4,0
Clc1nc2ccccc2cc1/C=N/Nc1nc2ccccc2[nH]1,0,3,18*,2
Cc1cc(-c2ccccc2)nc(N(C)NC(=O)c2cccc(C(F)(F)F)c2)c1S(C)(=O)=O,nt,nt,-6,nt
CCn1c(=O)cc(OCC(=O)Nc2ccc(OC)c(OC)c2)c2ccccc21,43*,-1,-7,-5
CNC[C@H]1Oc2ccc(NC(=O)Nc3cccc4ccccc34)cc2C(=O)N([C@@H](C)CO)C[C@H]1C,0,0,nt,-2
N=c1c2c(n(Cc3ccc(Br)cc3)c3c1CCC3)CCCC2,43*,6,-5,-3
Nc1nc2ccc(Cl)cc2[nH]1,43*,4,-1,1
Cc1cccc(NC(=S)NC(=O)c2ccco2)c1C,0,0,1,10
O=C(Nc1nc2c(s1)CCCC2)c1ccc2ncsc2c1,1.7*,-5,10,2
C[C@@H]1CN([C@@H](C)CO)C(=O)c2cccc(NC(=O)c3ccc(-c4nccs4)cc3)c2O[C@H]1CN(C)Cc1ccncc1,0,2,nt,4
COc1ccc2c(c1OC)C(=O)N1N=C(c3ccc(F)cc3)CC21 (configuration not stated),44*,1,-2,-5
COc1ccc(NC(=O)CSc2nnnn2C)cc1,0,4,-4,0
COc1ccccc1S(=O)(=O)N1CC[C@@H]2[C@H](CO)Nc3ccc(-c4ccc(F)cc4)cc3[C@@H]21,0,1,nt,15
CCOC(=O)C1=C(CS(=O)(=O)c2ccccc2)NC(=O)NC1c1ccccc1 (configuration not stated),nt,nt,0,nt
O=C(Cn1c2ccc(F)cc2c2nc3n(c(=O)c21)CCS3)Nc1ccc(Cl)cc1F,0,2,21*,0
CCCNC(=O)[C@@H]1[C@@H](CO)[C@@H]2Cn3c(cccc3=O)[C@@H]2N1C(=O)C1CCC1,-1,-4,nt,106*
C[C@H]1CN([C@@H](C)CO)C(=O)Cc2cc(NC(=O)Nc3ccc(C(F)(F)F)cc3)ccc2O[C@H]1CN(C)S(=O)(=O)c1ccccc1,0,11*,nt,2
CC(=O)NC1C(=O)N=C(SCC(=O)Nc2ccc(C(F)(F)F)cc2Cl)NC1=O (configuration not stated),44*,1,0,0
SMILES,FGF22 binding,F508del corr,dFosB activator,S100A4 inh HTS
CN1/C(=C\C=O)C(C)(C)c2ccccc21,0,0,23*,-37
CN(C)C(=O)c1ccc(-c2ccc([C@@H]3[C@@H](CO)N4CCCCN(CC5CC5)C[C@@H]34)cc2)cc1,-1,1,nt,109*
Fc1ccc2nc(C3CCCCN3Cc3nc(CC4CC4)no3)[nH]c2c1 (configuration not stated),0,-1,-3,2
O=C(c1cccc(F)c1)N1CC[C@H]2[C@H](CO)Nc3ccc(-c4ccc(F)cc4)cc3[C@H]21,-1,0,nt,102*
C[C@H]1CN([C@@H](C)CO)C(=O)c2cc(NC(=O)Cc3ccccc3)ccc2O[C@H]1CN(C)C(=O)Nc1ccc2c(c1)OCO2,nt,1,nt,nt
c1ccc2c(c1)CCCC2C1=NCCN1 (configuration not stated),0,3,0,-3
COc1ccc2cc(C#N)c(Nc3cccc(F)c3)nc2c1,44*,-3,1,-3
COc1ccc(CCn2nnc(-c3ccc(NC(C)=O)c(Cl)c3)n2)cc1,nt,nt,33*,nt
CC(C)(C)C(O)CN1CCCC1 (configuration not stated),44*,2,2,2
COc1ccc(-c2ccc(SCC(=O)Nc3cccc(C(C)=O)c3)nn2)cc1OC,43*,0,-14,5
Cc1ccc(S(=O)(=O)Nc2ccc3c(c2)C(=O)N([C@H](C)CO)C[C@H](C)[C@@H](CN(C)C(=O)Cc2ccccc2)OCCCC[C@H](C)O3)cc1,nt,0,nt,-1
Cc1ccc(/C=C/C2=NN(Cc3ccc(Cl)c(Cl)c3)C(=O)CC2)cc1,nt,nt,-3,nt
CC[C@H](C)[C@H](NC(N)=O)C(=O)Nc1ccc(NC(C)=O)cc1,0,0,-5,-4
COc1ccc(NC(=O)N(C)C[C@@H]2Oc3ncc(-c4ccccc4)cc3C(=O)N([C@H](C)CO)C[C@@H]2C)cc1,nt,0,nt,nt
O=C(c1ccc(OC2CCN(Cc3ccccn3)CC2)cc1)N1CCCCO1,43*,1,-3,-2
CC(NC(=O)C(c1ccccc1)c1ccccc1)c1ccc(S(N)(=O)=O)cc1 (configuration not stated),0,3,-1,-2
Cc1ccc(S(=O)(=O)N2C[C@]3(O)C[C@@H]4C(=O)N(c5ccccc5)C(=O)[C@@H]4C[C@]3(OC(=O)Nc3cccs3)C2)cc1,43*,3,nt,-2
CCCCn1c(CN2CCN(c3cccc(Cl)c3)CC2)nc2c1c(=O)[nH]c(=O)n2C,0,14*,-25,-3
COC(=O)[C@@H]1[C@@H](CO)[C@@H]2Cn3c(ccc(-c4ccncc4)c3=O)[C@@H]2N1CC1CCCCC1,0,5,nt,-4
COC(=O)C[C@@H]1CC[C@H](NC(=O)Nc2ccc(C(F)(F)F)cc2)[C@H](CO)O1,0,0,nt,4
CCc1ccc(C(=O)COC(=O)[C@@H](NC(N)=O)[C@@H](C)CC)cc1,43*,0,-3,-1
O=C(NC(=O)c1ccccc1)Nc1ccc(-c2cnco2)cc1,0,5,nt,0
CCN(CC)c1ccc(/C=N/NC(=O)Cc2nnc(NC(=O)Nc3ccccc3)s2)cc1,0,nt,25*,-22
COc1ccc(S(=O)(=O)N2CC[C@@H]3[C@H]2c2cc(-c4ccc(F)cc4)ccc2N(C)[C@H]3CO)cc1,nt,-1,nt,nt
Cc1ccc(NC(=O)C2CCCN(S(=O)(=O)c3c(C)noc3/C=C/N(C)C)C2)c(C)c1 (configuration not stated),0,1,-1,-3
